How the values were obtained:
Settings in all cases: in vivo
Rattus norvegicus [1] = test: The biodistribution of the [125I]-labeled compound in rats after intravenous injection was evaluated in heart at 0.25 hrs (ID.kg/g); type: ADME, organism-based
Summary of the method: (§1)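 Male Sprague-Dawley rats (250–300 g) under ether anesthesia were given an iv injection of no-carrier-added 125I-labelled agent (10–15 μCi in 0.1 mL saline). The agent was iodinated with chloramine-T in acetate buffer and purified by C-18 HPLC. Groups of N = 3 were killed at 0.25, 1 and 4 h. Blood and tissues were weighed and γ-counted. Values are % ID·kg/g, mean (range).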

Rattus norvegicus [2] = test: The biodistribution of the [125I]-labeled compound in rats after intravenous injection was evaluated in fat at 0.25 hr (ID. kg/g); type: ADME, organism-based, Adipose tissue; summary of the method: as §1
Rattus norvegicus [3] = test: The biodistribution of the [125I]-labeled compound in rats after intravenous injection was evaluated in liver at 1.00 hrs; value ranges from 0.54-0.58 (ID.kg/g); type: ADME, organism-based
Summary of the method: (§2)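 Male Sprague-Dawley rats (250–300 g), under ether anesthesia, given 10–15 μCi of the NCA ¹²⁵I-labeled agent iv in 0.1 mL saline. Groups of N = 3 were killed at 0.25, 1 or 4 h. Blood and tissues were removed, weighed and counted in a γ-well scintillation counter. Values are mean % ID·kg/g (range).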

Rattus norvegicus [4] = test: The biodistribution of the [125I]-labeled compound in rats after intravenous injection was evaluated in muscle at 0.25 hrs; value ranges from 0.03-0.04 (ID.kg/g); type: ADME, organism-based, Muscle tissue
Summary of the method: (§3)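 Male Sprague-Dawley rats (250–300 g) under ether anesthesia given iv 0.1 mL saline containing 10–15 μCi of NCA ¹²⁵I-labeled agent (chloramine-T iodination, HPLC-purified). Groups of 3 killed at 0.25, 1 and 4 h. Blood and tissues excised, weighed and γ-counted. Values are mean (range) of % injected dose × body mass (kg) per gram of tissue.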

Rattus norvegicus [5] = test: The biodistribution of the [125I]-labeled compound in rats after intravenous injection was evaluated in brain at 4.00 hrs; value ranges from 0.04-0.05 (ID.kg/g); type: ADME, organism-based; summary of the method: as §1
Rattus norvegicus [6] = test: The biodistribution of the [125I]-labeled compound in rats after intravenous injection was evaluated in blood at 4.00 hrs; value ranges from […]-0.09 (ID.kg/g); type: ADME, organism-based; summary of the method: as §1
Rattus norvegicus [7] = test: The biodistribution of the [125I]-labeled compound in rats after intravenous injection was evaluated in adrenal at 1.00 hrs; value ranges from 0.84-1.04 (ID.kg/g); type: ADME, organism-based; summary of the method: as §1
Rattus norvegicus [8] = test: The biodistribution of the [125I]-labeled compound in rats after intravenous injection was evaluated in fat at 1.00 hrs; value ranges from 0.07-0.09 (ID.kg/g); type: ADME, organism-based, Adipose tissue; summary of the method: as §1
Rattus norvegicus [9] = test: The biodistribution of the [125I]-labeled compound in rats after intravenous injection was evaluated in lung at 4.00 hrs (ID.kg/g); type: ADME, organism-based; summary of the method: as §2
Rattus norvegicus [10] = test: The biodistribution of the [125I]-labeled compound in rats after intravenous injection was evaluated in blood at 1.00 hrs (ID.kg/g); type: ADME, organism-based; summary of the method: as §1
Rattus norvegicus [11] = test: The biodistribution of the [125I]-labeled compound in rats after intravenous injection was evaluated in liver at 0.25 hr; value ranges from 0.69-1.03 (ID.kg/g); type: ADME, organism-based; summary of the method: as §2
Rattus norvegicus [12] = test: The biodistribution of the [125I]-labeled compound in rats after intravenous injection was evaluated in thyroid at 1.00 hrs; value ranges from 2.56-3.24 (ID.kg/g); type: ADME, organism-based, Thyroid gland; summary of the method: as §3
Rattus norvegicus [13] = test: The biodistribution of the [125I]-labeled compound in rats after intravenous injection was evaluated in liver at 4.00 hrs; value ranges from 0.40-0.61 (ID.kg/g); type: ADME, organism-based; summary of the method: as §2
Rattus norvegicus [14] = test: The biodistribution of the [125I]-labeled compound in rats after intravenous injection was evaluated in fat at 4.00 hrs; value ranges from 0.07-0.09 (ID.kg/g); type: ADME, organism-based, Adipose tissue; summary of the method: as §1
Rattus norvegicus [15] = test: The biodistribution of the [125I]-labeled compound in rats after intravenous injection was evaluated in thyroid at 4.00 hrs; value ranges from 14.14-15.81 (ID.kg/g); type: ADME, organism-based, Thyroid gland; summary of the method: as §3
Rattus norvegicus [16] = test: The biodistribution of the [125I]-labeled compound in rats after intravenous injection was evaluated in muscle at 4.00 hrs (ID.kg/g); type: ADME, organism-based, Muscle tissue; summary of the method: as §3
Rattus norvegicus [17] = test: The biodistribution of the [125I]-labeled compound in rats after intravenous injection was evaluated in brain at 1.00 hrs; value ranges from 0.14-0.15 (ID.kg/g); type: ADME, organism-based; summary of the method: as §1
Rattus norvegicus [18] = test: The biodistribution of the [125I]-labeled compound in rats after intravenous injection was evaluated in kidney at 4.00 hrs; value ranges from 0.26-0.35 (ID.kg/g); type: ADME, organism-based; summary of the method: as §2
Rattus norvegicus [19] = test: The biodistribution of the [125I]-labeled compound in rats after intravenous injection was evaluated in kidney at 1.00 hrs; value ranges from 0.26-0.35 (ID.kg/g); type: ADME, organism-based; summary of the method: as §2
Rattus norvegicus [20] = test: The biodistribution of the [125I]-labeled compound in rats after intravenous injection was evaluated in muscle at 1.00 hrs; value ranges from 0.03-0.04 (ID.kg/g); type: ADME, organism-based, Muscle tissue; summary of the method: as §3
Rattus norvegicus [21] = test: The biodistribution of the [125I]-labeled compound in rats after intravenous injection was evaluated in heart at 1.00 hrs; value ranges from 0.08-0.09 (ID.kg/g); type: ADME, organism-based; summary of the method: as §1
Rattus norvegicus [22] = test: The biodistribution of the [125I]-labeled compound in rats after intravenous injection was evaluated in heart at 4.00 hrs; value ranges from 0.04-0.06 (ID.kg/g); type: ADME, organism-based; summary of the method: as §2
Rattus norvegicus [23] = test: The biodistribution of the [125I]-labeled compound in rats after intravenous injection was evaluated in adrenal at 4.00 hrs; value ranges from 0.20-0.32 (ID.kg/g); type: ADME, organism-based; summary of the method: as §1
Rattus norvegicus [24] = test: The biodistribution of the [125I]-labeled compound in rats after intravenous injection was evaluated in thyroid at 0.25 hrs; value ranges from 1.31-2.46( ID.kg/g); type: ADME, organism-based, Thyroid gland; summary of the method: as §3
Rattus norvegicus [25] = test: The biodistribution of the [125I]-labeled compound in rats after intravenous injection was evaluated in blood at 0.25 hrs (ID.kg/g); type: ADME, organism-based; summary of the method: as §1
Rattus norvegicus [26] = test: The biodistribution of the [125I]-labeled compound in rats after intravenous injection was evaluated in brain at 0.25 hrs; value ranges from 0.23-0.25 (ID.kg/g); type: ADME, organism-based; summary of the method: as §1
Rattus norvegicus [27] = test: The biodistribution of the [125I]-labeled compound in rats after intravenous injection was evaluated in lung at 0.25 hrs; value ranges from 0.52-0.58 (ID.kg/g); type: ADME, organism-based; summary of the method: as §2
Rattus norvegicus [28] = test: The biodistribution of the [125I]-labeled compound in rats after intravenous injection was evaluated in lung at 1.00 hrs; value ranges from 0.34-0.43 (ID.kg/g); type: ADME, organism-based; summary of the method: as §2
Rattus norvegicus [29] = test: The biodistribution of the [125I]-labeled compound in rats after intravenous injection was evaluated in kidney at 0.25 hr; value ranges from 0.28-0.32 (ID.kg/g); type: ADME, organism-based; summary of the method: as §2
Rattus norvegicus [30] = test: The biodistribution of the [125I]-labeled compound in rats after intravenous injection was evaluated in adrenal at 0.25 hrs; value ranges from 1.25-1.44 (ID.kg/g); type: ADME, organism-based; summary of the method: as §1

CCN1CCN(c2ccc(I)cc2)CC1 gave a Biodistribution (Rattus norvegicus [1]) of 0.1%, a Biodistribution (Rattus norvegicus [2]) of 0.09 % ID·kg/g and a Biodistribution (Rattus norvegicus [3]) of 0.58%. For the same molecule, the Biodistribution (Rattus norvegicus [4]) was 0.04%, the Biodistribution (Rattus norvegicus [5]) was 0.05% and the Biodistribution (Rattus norvegicus [6]) was 0.09%. For the same molecule, the Biodistribution (Rattus norvegicus [7]) was 1.04%, the Biodistribution (Rattus norvegicus [8]) was 0.09% and the Biodistribution (Rattus norvegicus [9]) was 0.17%. For the same molecule, the Biodistribution (Rattus norvegicus [10]) was 0.07 % ID·kg/g, the Biodistribution (Rattus norvegicus [11]) was 1.03% and the Biodistribution (Rattus norvegicus [12]) was 3.24%. It also gave a Biodistribution (Rattus norvegicus [13]) of 0.61%, a Biodistribution (Rattus norvegicus [14]) of 0.09% and a Biodistribution (Rattus norvegicus [15]) of 15.81%. For the same molecule, the Biodistribution (Rattus norvegicus [16]) was 0.02 %ID·kg/g, the Biodistribution (Rattus norvegicus [17]) was 0.16% and the Biodistribution (Rattus norvegicus [18]) was 0.35%. The Biodistribution (Rattus norvegicus [19]) was 0.35%, the Biodistribution (Rattus norvegicus [20]) was 0.04% and the Biodistribution (Rattus norvegicus [21]) was 0.09%. The Biodistribution (Rattus norvegicus [22]) was 0.06%, the Biodistribution (Rattus norvegicus [23]) was 0.32% and the Biodistribution (Rattus norvegicus [24]) was 2.46%. For the same molecule, the Biodistribution (Rattus norvegicus [25]) was 0.04 % ID·kg/g, the Biodistribution (Rattus norvegicus [26]) was 0.25% and the Biodistribution (Rattus norvegicus [27]) was 0.58%. It also gave a Biodistribution (Rattus norvegicus [28]) of 0.43%, a Biodistribution (Rattus norvegicus [29]) of 0.38% and a Biodistribution (Rattus norvegicus [30]) of 1.44%.
